Test results reported in PubChem BioAssay AID623895 (Broad Institute, 2012).
Calls of active or inactive are those of the source.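 The calls were made as follows: active = compounds with an ATP-loss curve whose half-maximal dose stays within twice the top dose, in every run; inconclusive = mixed run calls, weak flat effects or poor fits; inactive = the rest, including opposite-direction effects.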

How the values were obtained:
[1] = test system: ldlA[mSR-BI] CHO cells viability, ATP luminescence, 24 h; assay: cytotoxicity in ldlA[mSR-BI] CHO cells, dose response, cytotoxicity control for SR-BI HDL uptake inhibitor project, cell-based, 24 h, ATP luminescence, dry powder, set 6 (AID 623895)
In short: (§1)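 material = ldlA[mSR-BI] cells | dosing = Eight-point compound dose series | incubation = 24 h at 37 °C, read after 10 min | signal = ATP luminescence (Cell Titer Glo) | read-out basis = viability IC50 from dose-response fit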

[2] = as above; conditions: ldlA[mSR-BI] CHO cells viability, ATP luminescence, 24 h; at 35 µM (top of the series)
In short: as §1

Row | SMILES | AC50 [1] [µM] | activity change, negative = cytotoxicity [2]
1 | COc1c(NC(=O)C(=O)c2ccc(OCCN3CCOCC3)c3ccccc23)cc(C(C)(C)C)cc1NS(C)(=O)=O | 34.3 | 
2 | CCCCCCC1CCC/C1=N\NC(N)=S (stereo not given) | 3.81 | 
3 | C[C@@H]1CN([C@H](C)CN(C)C)C(=O)c2cc(NC(=O)Cc3cn(C)c4ccccc34)ccc2O[C@H]1CN(C)S(=O)(=O)c1ccc(Cl)cc1 | 15.3 | 
4 | C[C@@H]1CN([C@H](C)CO)C(=O)c2cc(NC(=O)Cc3cn(C)c4ccccc34)ccc2O[C@H]1CN(C)S(=O)(=O)c1cn(C)cn1 |  | -6.33% (inactive)
5 | C[C@@H]1CN([C@H](C)CO)C(=O)c2cc(NC(=O)C3CCCCC3)ccc2O[C@H]1CN(C)S(=O)(=O)c1ccc(Cl)cc1 |  | -30.6% (inactive)
6 | CC(C)NC(=O)Nc1cccc2c1O[C@@H](CN(C)Cc1ccc(C(F)(F)F)cc1)[C@@H](C)CN([C@@H](C)CO)C2=O |  | -11.3% (inactive)
7 | C[C@@H]1CN([C@H](C)CO)C(=O)c2cc(NC(=O)Cc3cn(C)c4ccccc34)ccc2O[C@H]1CN(C)CC1CCCCC1 |  | -22.1% (inactive)
8 | Cc1noc(C)c1NC(=O)N(C)C[C@@H]1Oc2ccc(NC(=O)Cc3cn(C)c4ccccc34)cc2C(=O)N([C@H](C)CO)C[C@H]1C |  | 10.5% (inactive)
9 | C[C@@H]1CN([C@H](C)CO)C(=O)c2cc(NC(=O)Nc3ccccc3)ccc2O[C@H]1CN(C)S(=O)(=O)c1ccc(Cl)cc1 |  | -34.8% (inactive)
10 | C[C@H](CO)N1C[C@H](C)[C@H](CN(C)CC2CCCCC2)Oc2c(NS(=O)(=O)c3cn(C)cn3)cccc2C1=O |  | 5.52% (inactive)
